Measured values as given in ChEMBL document CHEMBL5352462, “Resveratrol derivatives: Synthesis and their biological activities” (Eur J Med Chem, 2023).
Each block holds one molecule with its values, some of them ahead of it.

What was measured:
HT-29 = assay: Cytotoxicity against human HT-29 cells incubated for 24 hrs by MTT assay; format: functional, cell-based; details: HT-29, 24 h
Procedure, shortened: (§1)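 Cells plated at 1.5 × 10⁵ per well, allowed to adhere overnight, medium refreshed, then treated at 10, 50 and 100 μM for 24 h; DMSO vehicle controls (<0.1%). Medium replaced after 72 h. MTT at 5 mg/mL in PBS added, 3 h at 37 °C in 5% CO₂; formazan dissolved in DMSO, absorbance read at 550 nm. IC50 from dose-response curves, mean ± SE of three independent experiments.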

[1] = Lipophilicity, logP of compound; format: physicochemical; details: octanol/water
Procedure, shortened: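 Log P calculated in silico, not measured experimentally.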

MIA PaCa-2 = assay: Cytotoxicity against human MIA PaCa-2 cells incubated for 24 hrs by MTT assay; format: functional, cell-based; details: MIA PaCa-2, 24 h; procedure, shortened: as §1
HCT-116 [2] = assay: Cytotoxicity against HCT-116 cell expressing KRAS assessed as growth inhibition by measuring synthetic lethality at 2 uM relative to control; format: functional; details: Homo sapiens
HCT cell line [3] = assay: Cytotoxicity against HCT cell expressing KRAS assessed as growth inhibition by measuring synthetic lethality at 2 uM relative to control; format: functional; details: Homo sapiens
SNU-C1 [4] = assay: Cytotoxicity against human SNU-C1 cell expressing KRAS assessed as growth inhibition by measuring synthetic lethality at 20 uM relative to control; format: functional
COLO 320 [5] = assay: Cytotoxicity against human COLO 320 cell expressing KRAS assessed as growth inhibition by measuring synthetic lethality at 0.2 uM relative to control; format: functional
RKO = assay: Cytotoxicity against human RKO cell expressing KRAS assessed as growth inhibition by measuring synthetic lethality at 0.2 uM relative to control; format: functional
HCT cell line [6] = assay: Cytotoxicity against HCT cell expressing KRAS assessed as growth inhibition by measuring synthetic lethality at 0.2 uM relative to control; format: functional; details: Homo sapiens
SNU-C1 [7] = assay: Cytotoxicity against human SNU-C1 cell expressing KRAS assessed as growth inhibition by measuring synthetic lethality at 2 uM relative to control; format: functional
COLO 320 [8] = assay: Cytotoxicity against human COLO 320 cell expressing KRAS assessed as growth inhibition by measuring synthetic lethality at 2 uM relative to control; format: functional
SNU-C1 [9] = assay: Cytotoxicity against human SNU-C1 cell expressing KRAS assessed as growth inhibition by measuring synthetic lethality at 0.2 uM relative to control; format: functional
COLO 320 [10] = assay: Cytotoxicity against human COLO 320 cell expressing KRAS assessed as growth inhibition by measuring synthetic lethality at 20 uM relative to control; format: functional
HCT cell line [11] = assay: Cytotoxicity against HCT cell expressing KRAS assessed as growth inhibition by measuring synthetic lethality at 20 uM relative to control; format: functional; details: Homo sapiens
HCT-116 [12] = assay: Cytotoxicity against HCT-116 cell expressing KRAS assessed as growth inhibition by measuring synthetic lethality at 20 uM relative to control; format: functional; details: Homo sapiens
[13] = biological target: Calcitonin gene-related peptide type 1 receptor (Homo sapiens) (UniProt Q16602); assay: Inhibition of human CGRP1 at 30 uM relative to control
[14] = biological target: Calcitonin gene-related peptide type 1 receptor (Homo sapiens, UniProt O60894+Q16602); assay: Inhibition of human CGRP1
[15] = biological target: Microtubule-associated protein tau (Homo sapiens) (UniProt P10636); assay: Inhibition of Tau in human Huh-7 cells at 40 uM relative to control; format: cell-based
Sequence of Microtubule-associated protein tau (Homo sapiens) (P10636 whole entry): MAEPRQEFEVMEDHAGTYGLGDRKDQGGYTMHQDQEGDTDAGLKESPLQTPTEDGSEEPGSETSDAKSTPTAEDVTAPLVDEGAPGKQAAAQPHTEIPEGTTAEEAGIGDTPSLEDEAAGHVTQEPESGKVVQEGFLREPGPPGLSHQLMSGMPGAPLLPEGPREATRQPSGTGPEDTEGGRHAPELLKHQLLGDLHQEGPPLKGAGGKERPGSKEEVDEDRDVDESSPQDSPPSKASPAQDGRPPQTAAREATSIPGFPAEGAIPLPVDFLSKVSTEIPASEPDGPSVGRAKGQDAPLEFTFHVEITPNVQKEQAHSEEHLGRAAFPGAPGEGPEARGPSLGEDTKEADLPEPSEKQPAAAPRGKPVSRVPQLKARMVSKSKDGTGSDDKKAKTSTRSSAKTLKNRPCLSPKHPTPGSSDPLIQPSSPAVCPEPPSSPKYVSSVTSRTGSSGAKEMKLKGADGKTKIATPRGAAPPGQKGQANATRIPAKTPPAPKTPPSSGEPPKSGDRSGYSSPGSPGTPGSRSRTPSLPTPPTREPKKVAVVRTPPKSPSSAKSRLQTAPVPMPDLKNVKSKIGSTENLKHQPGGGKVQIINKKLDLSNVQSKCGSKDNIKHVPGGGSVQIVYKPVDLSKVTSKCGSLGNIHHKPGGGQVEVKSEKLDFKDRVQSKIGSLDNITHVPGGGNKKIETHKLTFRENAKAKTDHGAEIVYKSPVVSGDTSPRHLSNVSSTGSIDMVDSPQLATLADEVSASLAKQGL

Sequence of Calcitonin gene-related peptide type 1 receptor (Homo sapiens) (Q16602 whole entry): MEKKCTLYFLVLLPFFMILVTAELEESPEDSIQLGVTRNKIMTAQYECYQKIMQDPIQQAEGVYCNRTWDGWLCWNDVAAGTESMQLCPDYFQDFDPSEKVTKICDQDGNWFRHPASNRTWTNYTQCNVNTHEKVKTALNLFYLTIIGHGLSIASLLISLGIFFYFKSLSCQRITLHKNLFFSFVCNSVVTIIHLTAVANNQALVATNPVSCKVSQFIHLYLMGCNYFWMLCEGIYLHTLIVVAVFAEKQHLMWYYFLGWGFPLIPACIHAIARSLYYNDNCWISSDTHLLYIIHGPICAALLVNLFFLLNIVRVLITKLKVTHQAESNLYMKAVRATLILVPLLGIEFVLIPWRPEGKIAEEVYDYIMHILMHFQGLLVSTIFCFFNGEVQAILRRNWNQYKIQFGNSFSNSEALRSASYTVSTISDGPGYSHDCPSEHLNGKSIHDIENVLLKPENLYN
Sequence of Calcitonin gene-related peptide type 1 receptor (Q16602 whole entry, one chain of several): as the sequence (Q16602 whole entry) above

Compound: COc1ccc(/C=C/c2cc(OC)cc(OC)c2)cc1 [TRISMETHOXYRESVERATROL]
logP [1]: 3.85
IC50 (MIA PaCa-2): 35 µM

Compound: COc1ccc(-c2cc3cc(OC)cc(OC)c3[nH]2)cc1
IC50 (HT-29): 211 µM
logP [1]: 2.93

Compound: COc1ccc(-c2cc3cc(C)cc(C)c3[nH]2)cc1
IC50 (HT-29): 331 µM
logP [1]: 4.15

Compound: CCCCCCCCCCCC(=O)Oc1ccc(C=Cc2cc(OC(=O)CCCCCCCCCCC)cc(OC(=O)CCCCCCCCCCC)c2)cc1
IC50 (HT-29): 134 µM
logP [1]: > 11.2
IC50 (MIA PaCa-2): 198 µM

Compound: Oc1ccc(/C=C/c2cc(O)cc(O)c2)cc1 [RESVERATROL]
IC50 (HT-29): 78 µM
inhibition [13]: 2.3%
IC50 (MIA PaCa-2): 132 µM
inhibition [15]: 21.3%

Compound: COc1ccc(OC)c(-c2cc3ccc(OCc4ccccc4)cc3[nH]2)c1
IC50 (HT-29): 239 µM
inhibition at 2 µM (HCT-116 [2]): 45.6%
inhibition at 2 µM (HCT cell line [3]): 6.9%
inhibition at 20 µM (SNU-C1 [4]): 44.5%
logP [1]: 5.15
inhibition at 0.2 µM (COLO 320 [5]): 0%
inhibition at 0.2 µM (RKO): 77.3%
inhibition at 0.2 µM (HCT cell line [6]): 0%
inhibition at 2 µM (SNU-C1 [7]): 13.9%
inhibition at 2 µM (COLO 320 [8]): 0%
inhibition at 0.2 µM (SNU-C1 [9]): 7.4%
inhibition at 20 µM (COLO 320 [10]): 0%
inhibition at 20 µM (HCT cell line [11]): 48.9%
inhibition at 20 µM (HCT-116 [12]): 89.7%

Continued, in another order:

logP [1]: 3.59
Compound: COc1ccc(/C=C/c2cc(OC)c(OC)c(OC)c2)c(OC)c1
IC50 (HT-29): 12 µM
IC50 (MIA PaCa-2): 28 µM

logP [1]: 2.66
Compound: COc1ccc(OC)c(-c2cc3ccc(O)cc3[nH]2)c1
IC50 (HT-29): 10 µM
inhibition at 2 µM (HCT-116 [2]): 0%
inhibition at 2 µM (HCT cell line [3]): 0%
inhibition at 20 µM (SNU-C1 [4]): 30.3%
inhibition at 0.2 µM (COLO 320 [5]): 0%
inhibition at 0.2 µM (RKO): 9.4%
inhibition at 0.2 µM (HCT cell line [6]): 0%
inhibition at 2 µM (SNU-C1 [7]): 0%
inhibition at 2 µM (COLO 320 [8]): 0%
inhibition at 0.2 µM (SNU-C1 [9]): 0%
inhibition at 20 µM (COLO 320 [10]): 55.3%
inhibition at 20 µM (HCT cell line [11]): 6.3%
inhibition at 20 µM (HCT-116 [12]): 0%

logP [1]: 8.76
Compound: CC(C)(C)C(=O)Oc1ccc(/C=C/c2cc(OC(=O)C(C)(C)C)cc(OC(=O)C(C)(C)C)c2)cc1
IC50 (HT-29): 56 µM
IC50 (MIA PaCa-2): 39 µM

logP [1]: 2.28
Compound: Oc1ccc(/C=C/c2cc(O)c(O)c(O)c2)c(O)c1
IC50 (HT-29): 78 µM
IC50 (MIA PaCa-2): 96 µM

logP [1]: 1.82
inhibition [13]: 59.9%
IC50 [14]: 2.77 µM
Compound: Oc1ccc2cc(-c3cc(O)c(O)c(O)c3)oc2c1
IC50 (HT-29): 56 µM
inhibition at 2 µM (HCT-116 [2]): 33%
inhibition at 2 µM (HCT cell line [3]): 0.5%
inhibition at 20 µM (SNU-C1 [4]): 11.2%
inhibition at 0.2 µM (COLO 320 [5]): 0%
inhibition at 0.2 µM (RKO): 2.7%
inhibition at 0.2 µM (HCT cell line [6]): 15.6%
inhibition at 2 µM (SNU-C1 [7]): 3.1%
inhibition at 2 µM (COLO 320 [8]): 0%
inhibition at 0.2 µM (SNU-C1 [9]): 5.8%
inhibition at 20 µM (COLO 320 [10]): 0%
inhibition at 20 µM (HCT cell line [11]): 0%
inhibition at 20 µM (HCT-116 [12]): 85.9%

logP [1]: 2.21
Compound: Oc1cc(O)cc(-c2cc3ccc(O)cc3o2)c1 [MORACIN M]
IC50 (HT-29): 73 µM

logP [1]: 2.74
Compound: COc1cc(OC)cc(-c2cc3ccc(O)cc3o2)c1
IC50 (HT-29): 19 µM

logP [1]: 2.61
inhibition [13]: 54.2%
IC50 [14]: 2.41 µM
inhibition [15]: 58%
Compound: COc1cc(-c2cc3ccc(O)cc3o2)cc(OC)c1OC
IC50 (HT-29): 14 µM
inhibition at 2 µM (HCT-116 [2]): 6.3%
inhibition at 2 µM (HCT cell line [3]): 0.5%
inhibition at 20 µM (SNU-C1 [4]): 14.9%
inhibition at 0.2 µM (COLO 320 [5]): 0%
inhibition at 0.2 µM (RKO): 0%
inhibition at 0.2 µM (HCT cell line [6]): 0%
inhibition at 2 µM (SNU-C1 [7]): 8.7%
inhibition at 2 µM (COLO 320 [8]): 4.4%
inhibition at 0.2 µM (SNU-C1 [9]): 8.7%
inhibition at 20 µM (COLO 320 [10]): 0%
inhibition at 20 µM (HCT cell line [11]): 0%
inhibition at 20 µM (HCT-116 [12]): 87.4%

logP [1]: 2.29
Compound: OCCOc1ccc(/C=C/c2cc(OCCO)cc(OCCO)c2)cc1
IC50 (HT-29): 23 µM
IC50 (MIA PaCa-2): 79 µM
